Measurements of several laboratories.
Compare with care: the assays were run in different laboratories.
Target: Mitogen-activated protein kinase 9 (MAPK9, Homo sapiens, UniProt P45984)

| Structure (SMILES) | effect on | action | method | tested at | endpoint | result |
| --- | --- | --- | --- | --- | --- | --- |
| COc1ncccc1-c1cnn2ccc(N3CCN(C(=O)OC(C)C)CC3)nc12 | binding | – | competition with immobilised ligand | 1 µM | remaining binding | 100% |
| Nc1ncc(-c2nc(N3CCOCC3)nc(N3CCOCC3)n2)c(C(F)F)n1 | binding | – | competition with immobilised ligand | 10 µM | remaining binding | 83% |
| Cn1cc(-c2cc(F)cc(N3CCn4c(cc5c4CCCC5)C3=O)c2CO)cc(Nc2ccc(N3CCN(C4COC4)CC3)cn2)c1=O | enzyme activity | inhibitor | – | 0.1 µM | inhibition | 1% |
| CC(C)(C)c1cc(C=C(C#N)C#N)cc(Br)c1O | enzyme activity | inhibitor | – | 0.5 µM | remaining activity | 103% |
| Cc1nn(C)cc1-c1nc2c(N3CCN(Cc4ccc(Cl)cc4)CC3)c(Cl)cnc2[nH]1 | binding | – | competition with immobilised ligand | 1 µM | remaining binding | 100% |
| Cn1cc(-c2cccc(N3CCc4c(sc5c4CC(C)(C)C5)C3=O)c2CO)cc(Nc2ccncn2)c1=O | enzyme activity | inhibitor | – | 1 µM | inhibition | 12% |
| O=c1[nH]c2ccccc2n1C1CCN(Cc2ccc(-c3[nH]c4cc5ncnc5cc4nc3-c3ccccc3)cc2)CC1 | cell-free assay | – | – | 0.5 µM | remaining signal | 91.9% |
| Cn1cncc1[C@@](O)(COc1ccc(C#N)cc1-c1ccc(OC(F)(F)F)cc1)c1ccc(C#N)cc1 | cell-free assay | – | competition with immobilised ligand | 1 µM | remaining binding | 92% |
